This is a sample that favours compounds with a hit; in the whole collection about 0.55% have one here.
zfTRPN1 agonist: zebrafish TRPN1 channel agonists, primary screen, cell-based, HEK293, calcium fluorescence; transient receptor potential cation channel N1 (TRPN1/NompC), Danio rerio; HEK293 zebrafish TRPN1-YFP, Fluo-8 calcium fluorescence; 100% = response to 87 µM carbachol; activation, % at 3 µM; 220,000 compounds, 0.18% hits; AID 1424, 2008;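 active = activation above its plate's cutoff, the mean activation of test wells on that plate plus 3 SD, cut at about 19% in these data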;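 note: 0% = DMSO alone and 100% = 87 µM carbachol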
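Assay system: Zebrafish TRPN1-YFP in HEK293 cells | Incubation: Dye loading 1 h at 37 °C, then 30 min room temperature | Measured by: Kinetic Fluo-8 fluorescence, ex 470-495, em 515-575 nm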
OXTR agonist: human OXTR agonists, primary screen, fluorescence, CHO-OTR cells, Fluo-8 calcium; activation, % at 3 µM; Fluo-8 calcium fluorescence; normalized: DMSO 0%, oxytocin 100%; 320,000 compounds, 0.32% hits; Oxytocin receptor (Homo sapiens), P30559;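 active = activation above the mean of all tested compounds plus 3 SD, cutoff set per screening run, cut at about 20% in these data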;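 note: peak over basal fluorescence ratio from a 100 s FLIPR kinetic read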
TRPML3 ag: human TRPML3 channel agonists, primary screen, cell-based, HEK293 TRPML3-YFP, Fluo-8 calcium fluorescence, 3 µM. activation, % at 3 µM. 100% = the carbachol control signal. AID 1448, 2008. 220,000 compounds, 0.29% hits;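 active = activation above its plate's cutoff, the mean activation of the plate's test wells plus 3 SD, cut at about 12% in these data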;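 note: 0% = DMSO only wells and 100% = carbachol wells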
Target sequence (Q8TDD5 whole entry, looked up): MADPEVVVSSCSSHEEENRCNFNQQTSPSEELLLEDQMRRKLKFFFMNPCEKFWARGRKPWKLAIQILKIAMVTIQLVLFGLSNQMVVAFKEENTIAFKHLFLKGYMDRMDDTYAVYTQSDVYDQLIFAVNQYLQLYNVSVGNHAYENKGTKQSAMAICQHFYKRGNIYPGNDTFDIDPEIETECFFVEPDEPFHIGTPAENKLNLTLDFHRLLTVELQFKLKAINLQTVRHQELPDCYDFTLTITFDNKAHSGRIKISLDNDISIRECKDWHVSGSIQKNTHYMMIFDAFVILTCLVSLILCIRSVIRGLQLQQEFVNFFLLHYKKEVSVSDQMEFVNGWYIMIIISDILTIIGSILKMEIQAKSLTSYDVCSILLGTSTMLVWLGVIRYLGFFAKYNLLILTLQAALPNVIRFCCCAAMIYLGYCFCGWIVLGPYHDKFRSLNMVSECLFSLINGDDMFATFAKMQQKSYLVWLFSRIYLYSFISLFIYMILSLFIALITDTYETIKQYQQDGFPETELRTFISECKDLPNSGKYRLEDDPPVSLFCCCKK
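Material: HEK293 cells stably carrying human TRPML3-YFP; compound dosing: single dose, 3 µM final nominal compound, 0.3% DMSO final; incubation: 1-h 37 °C dye load, 5-s basal, 120-s post-compound reads; technique: Fluo-8 intracellular calcium fluorescence, excitation 470-495 nm, emission 515-575 nm; read-out basis: percent activation from peak-to-basal fluorescence ratio, scaled between DMSO and carbachol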
OXTR potentiate: human OXTR potentiators, primary screen, fluorescence, CHO-OTR cells, Fluo-8 calcium; activation, % at 3 µM; Oxytocin receptor (Homo sapiens), P30559; 320,000 compounds, 0.061% hits; AID 2445, 2010; Fluo-8 calcium fluorescence, potentiator mode; 0% = oxytocin EC15, 100% = EC100;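 active = activation above that plate's cutoff, the mean activation of tested compounds plus 3 SD, cut at about 6.6% in these data, passing the limit was not always enough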;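 note: 100% uses oxytocin at 75 nM as the full agonist control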
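Measured by – Fluo-8 calcium dye fluorescence · Test system – human OTR in CHO cells · Dosing – one concentration, 3.0 µM compound · Controls – EC15 oxytocin alone as 0%, 75 nM oxytocin as 100% · Evaluation – normalized max/min fluorescence ratio, % activation · Timing – 6 min pre-incubation, 100 s read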
V1R ag counter: agonists of human V1a receptor, primary screen, counter-screen for OXTR agonist project, fluorescence, CHO-V1R cells; Vasopressin V1a receptor (Homo sapiens), P37288; Fluo-8 calcium fluorescence, agonist mode; 0% DMSO, 100% 3 nM vasopressin; activation, % at 3 µM; 320,000 compounds, 0.25% hits;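 active = activation above the mean activation of all tested compounds plus 3 SD, per screening run, cut at about 20% in these data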;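 note: signal is peak over basal fluorescence ratio across a 100 second FLIPR read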
TRPN1 ag 2: zebrafish TRPN1 channel agonists, counter-screen for TRPML3 agonist project, cell-based, HEK293 TRPN1-YFP, Fluo-8 calcium; shares compounds with TRPML3 ag; Fluo-8 calcium fluorescence; scaled: carbachol wells 100%, DMSO wells 0%; activation, % at 3 µM; 310 compounds, 10% hits;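 active = mean activation over replicates above a set limit taken from the earlier TRPN1 channel primary screen, cut at about 19% in these data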;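 note: 100% = carbachol and 0% = 0.3% DMSO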
TRPML3 ag conf: human TRPML3 channel agonists, confirmation, cell-based, HEK293 TRPML3-YFP, Fluo-8 calcium, triplicate | shares compounds with TRPML3 ag | Fluo-8 calcium fluorescence; 100% set by carbachol, 0% by DMSO | activation, % at 3 µM | 310 compounds, 80% hits | AID 1526, 2009;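 active = activation above a set limit derived from the earlier primary screen, cut at about 12% in these data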
OXTR agonist cf: human OXTR agonists, confirmation, fluorescence, CHO-OTR cells, triplicate. Fluo-8 calcium fluorescence, agonist. 390 compounds, 20% hits. shares compounds with OXTR agonist. activation, % at 3 µM;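 active = mean activation above about 20% derived from the earlier single-dose screen, limit read from the data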;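 note: peak over minimum fluorescence ratio per well during a 100 second FLIPR read; 0% = DMSO alone and 100% = oxytocin high control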
V1aR counter 3x: V1a receptor agonists, calcium signal, counter-screen for OXTR agonist project, triplicate, fluorescence, CHO-V1R cells. activation, % at 3 µM. Fluo-8 calcium fluorescence. AID 434991, 2010. shares compounds with OXTR agonist. 390 compounds, 10% hits;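 active = mean activation over triplicate exceeds the hit threshold set in the earlier primary screen, cut at about 20% in these data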;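 note: peak over basal fluorescence ratio within a 100 second read; 0% = DMSO alone and 100% = 3 nM vasopressin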
OXTR pot confirm: human OXTR potentiators, confirmation, fluorescence, CHO-OTR cells, triplicate | activation, % at 3 µM | AID 434985, 2010 | 180 tested, under 10 active | shares compounds with OXTR potentiate | Fluo-8 calcium fluorescence, potentiation; scaled from low-dose to maximal oxytocin;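 active = mean percent activation over triplicates above a cutoff set from solvent-only control plates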;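 note: compounds tested in the presence of an EC15 dose of oxytocin; 0% = EC15 oxytocin with DMSO and 100% = EC100 oxytocin with DMSO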
An asterisk follows results filed as active; nt = no result given.

SMILES | zfTRPN1 agonist | OXTR agonist | TRPML3 ag | OXTR potentiate | V1R ag counter | others
Cc1cc(OCCN2CC2)c2ccccc2n1 | -1 | 0 | 1 | -13 | 0
O=C(COc1ccc(Cl)cc1)N(c1ccc(Cl)cc1)C1CN2CCC1CC2 (stereo not drawn) | 3 | 3 | 1 | -12 | 2
Cc1nc2cc(C(F)(F)F)ccc2n1C1CCN(Cc2nnnn2Cc2cccs2)CC1 | 6 | 33* | 4 | -12 | 37*
O=C1CC2OCC=C3CN4CCC56c7cc([N+](=O)[O-])ccc7N1C5C2C3CC46 (stereo not drawn) | -1 | 0 | 0 | 4 | 0
COC(=O)C1=C(c2cccc(C#N)c2)C[C@@H]2CC[C@H]1N2C(=O)NCCOc1ccccc1Cl | nt | -2 | nt | 1 | -1
CCCCn1c(=O)c(C(=O)Nc2ncccc2C)c(O)c2ccccc21 | nt | 36* | nt | -11 | 39*
O=C(/C=C/c1ccc(Cl)cc1)NC(=S)N1C[C@H]2C[C@H](C1)c1cccc(=O)n1C2 | nt | 0 | nt | 1 | -1
O=C1CCCN1CC#CCN1CCCC1 | 3 | 1 | 27* | -12 | 0 | TRPN1 ag 2=6;TRPML3 ag conf=35*
CN1CCN(c2ccc(S(C)(=O)=O)cc2[N+](=O)[O-])CC1 | 2 | 1 | 1 | -2 | 0
CC1(C)CSC(=NCc2ccccc2)N1 | 61* | 16 | 58* | -16 | 14
CNc1ccc2oc(C[C@H]3O[C@@]4(CC[C@H]3C)O[C@H]([C@H](C)C(=O)c3ccc[nH]3)[C@H](C)C[C@H]4C)nc2c1C(=O)O | nt | 75* | nt | -26 | 15 | OXTR agonist cf=122*;V1aR counter 3x=134*
CCOc1cc(CNCCc2c[nH]c3ccccc23)cc(Cl)c1OC | -1 | 8 | 0 | -24 | 6
COc1ccc(C(c2c(O)c3ccccc3oc2=O)c2c(C)n(C)n(-c3ccccc3)c2=O)cc1 (stereo not drawn) | 0 | -1 | 0 | 12* | -1 | OXTR pot confirm=-10
CCCCn1c(=O)c(C(=O)NCc2ccccc2Cl)c(O)c2ccccc21 | nt | 38* | nt | -23 | 0 | OXTR agonist cf=0;V1aR counter 3x=1
CCOc1cc2c(cc1OCC)-n1cccc1C(c1ccc(F)c(OC)c1)NC2 (stereo not drawn) | nt | 22* | nt | -7 | 15 | OXTR agonist cf=7;V1aR counter 3x=3
CCOc1ccc(NC(=O)c2c(O)[nH]c(=O)[nH]c2=O)cc1 | nt | -1 | nt | -1 | 0
Cn1cc(C(=O)OCC(=O)NC2(C#N)CCCC2)c2ccccc21 | nt | 2 | nt | -5 | 1
O=C1NC(=O)N(c2ccc(Cl)cc2)C(=O)/C1=C\c1ccc(Sc2nc3ccccc3[nH]2)o1 | 22* | 29* | 12* | -16 | 36*
CCCCCCn1c(=O)c(C(=O)Nc2ncccc2C)c(O)c2ccccc21 | nt | 38* | nt | -21 | 46*
CCN1C[C@@]2(COC)C3[C@@H](OC)[C@H]4[C@@H]1[C@@]3(C1C[C@@]3(O)[C@H](OC(=O)c5ccccc5)C1[C@]4(OC(C)=O)[C@@H](O)[C@H]3OC)[C@@H](OC)C[C@H]2O (stereo partly drawn) | nt | 0 | nt | 0 | 0
O=C1NC(=O)N(Cc2ccc(F)cc2)C(=O)/C1=C\c1ccoc1 | 13 | 31* | 9 | -23 | 29*
BrCC(Br)C1CCC(Br)C(Br)C1 (stereo not drawn) | nt | -1 | nt | -8 | 0
O=C(COc1ccc2ccccc2c1)N1CCN(Cc2c[nH]c3ccccc23)CC1 | 1 | 24* | 2 | -18 | 9 | OXTR agonist cf=10;V1aR counter 3x=4
Cc1nc2cc(C(F)(F)F)ccc2n1C1CCN(Cc2nnnn2Cc2ccc3c(c2)OCO3)CC1 | 4 | 5 | 2 | -22 | 5
O=C(COc1ccc(Br)cc1)N1CCN(Cc2c[nH]c3ccccc23)CC1 | 1 | 10 | 1 | -24 | 5
SMILES | zfTRPN1 agonist | OXTR agonist | TRPML3 ag | OXTR potentiate | V1R ag counter | others
CCOC(=O)c1ccc(NC(=O)c2c(O)[nH]c(=O)[nH]c2=O)cc1 | 308* | 1 | 247* | -15 | 1
CCCCCn1c(=O)c(C(=O)Nc2ccccc2C)c(O)c2ccccc21 | nt | -1 | nt | -6 | 0
O=C(O)C(Br)CBr (stereo not drawn) | nt | 0 | nt | -8 | 1
FC(F)(F)c1cccc(C2NCc3ccccc3-n3cccc32)c1 (stereo not drawn) | nt | -2 | nt | -21 | 0
Oc1ccc(C2NCc3ccccc3-n3cccc32)cc1Cl (stereo not drawn) | 0 | 28* | 1 | -23 | 17 | OXTR agonist cf=10;V1aR counter 3x=2
CN1/C(=C\C=C\C2=[N+](C)c3ccc4ccccc4c3C2(C)C)C(C)(C)c2ccccc21 | 24* | 81* | 29* | -24 | 59*
CN1/C(=C\C=C2C(=O)NC(=O)NC2=O)C(C)(C)c2ccccc21 | 42* | 25* | 17* | -14 | 32*
C=C(C)C(Cc1c(OC)ccc(C(=O)/C=C/c2ccc(O)cc2)c1O)OO (stereo not drawn) | nt | 4 | nt | -8 | 5
Cc1ccc(-n2nc(C)cc2NC(=O)COc2cc(C)cc3oc(=O)c4c(c23)CCC4)cc1 | 0 | -1 | 0 | -3 | 0
O=C1/C(=C\c2ccccc2)C2OCC=C3CN4CCC56c7ccccc7N1C5C2C3CC46 (stereo not drawn) | 4 | 20* | 2 | -5 | 14

Compound activity from PubChem BioAssay.
